SDO1 yeast rescue = growth rescue of sdo1-depleted yeast, primary screen, S. cerevisiae, bone marrow failure model; z-score at 10 µM; S. cerevisiae sdo1-depleted JHY4D growth rescue, OD600 30 h; stronger effect = higher value; pdr5 snq2 efflux-pump mutant strain; AID 817, 2007; 140,000 tested, 0.21% active;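 active = z-score above 3 at both the 24 hr and the 30 hr optical density reads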;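 note: z-score against mean and SD of all compound wells on the same plate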
Yeast life ext = compounds extending yeast replicative lifespan, primary screen, S. cerevisiae, OD615 | S. cerevisiae growth with nicotinamide; deaD strain in restrictive glucose medium | inhibition of the nicotinamide effect, % at 10 µM | 130,000 tested, 0.68% active;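 active = inhibition above a set limit, placed 3 SD over the median of all compounds, cut at about 26% in these data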;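 note: 0% = nicotinamide-treated wells and 100% = cells grown without nicotinamide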
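Assay system: engineered S. cerevisiae DeaD replicative-lifespan strain, galactose-grown log-phase cells; Buffer or medium: CSMM-D glucose medium, restrictive; Probe or stimulus: nicotinamide 1.5 mM; Compound: single dose 10 µM compound, 0.25% DMSO; Schedule: 4 h preincubation then 48 h treatment at 30 °C; Technique: OD615 measurement.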
RAM inhibit = inhibitors of the yeast RAM network, primary screen, dse1pr::URA3 reporter, 5-FOA selection | S. cerevisiae dse1pr::URA3 reporter, 5-FOA growth OD615, 2 d; analog-sensitive cbk1-as2 kinase mutant strain | 190,000 tested, 1.8% active | AID 868, 2007 | inhibition, % at 50 µM;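 active = inhibition above a set limit, 3 SD over mean compound inhibition, cut at about 8.4% in these data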;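 note: 0% = DMSO-only wells with no growth and 100% = 10 µM 1-NA-PP1 full growth; inhibition rescues growth on 5-FOA so higher OD means more RAM inhibition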
Yeast growth inh = growth inhibitors of yeast BB579 in restrictive medium, primary screen, yeast lifespan-shortening project, S. cerevisiae; OD615, 48 h; inhibition, % at 10 µM; AID 804, 2007; 140,000 tested, 0.51% active;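 active = inhibition above a set limit, 3 SD over the mean compound inhibition, cut at about 44% in these data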
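Test system: Saccharomyces cerevisiae DeaD strain BB579, replicative lifespan model yeast | Buffer or medium: Restrictive CSMM-D medium | Doses: One dose, 10 µM compound with 0.25% DMSO | Incubation: 48 h exposure, 30 °C | Detection: Culture absorbance at 615 nm | Control set: Amphotericin B at 10 µg/mL as positive control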
Numbers without * were called inactive; . = no result shown. Shown are actives, neighbours in structure and some others; about 2.7% of the full set was active somewhere.

SMILES | SDO1 yeast rescue | Yeast life ext | RAM inhibit | Yeast growth inh
Cc1ccc(C)c(NC(=O)c2ccccn2)c1 | 0.43 | -9.7 | 0.6 | -42.0
CC1CCCN(CC(O)COC(c2ccccc2)c2ccccc2)C1 (stereo not given) | . | . | 0.7 | .
COc1ccc2c(=O)c3c(=O)n(Cc4ccco4)c(-c4ccc(C)cc4)nc3oc2c1 | -1.19 | 46.8* | 7.3 | -37.8
Cc1ccc(-c2cc(C(=O)N3N=C(C(F)F)CC3(O)C(F)F)c3ccccc3n2)cc1C (stereo not given) | -2.82 | -8.3 | -0.7 | 67.5*
Cc1cccc(N(CC(O)CON=C2c3ccccc3-c3ccccc32)S(C)(=O)=O)c1 (stereo not given) | -1.52 | -1.2 | 9.8* | -0.8
O=C(Nc1ccccc1)c1cccc(S(=O)(=O)Oc2ccc([N+](=O)[O-])cc2)c1 | -0.83 | -4.6 | 10.1* | -22.9
COc1ccc(NS(=O)(=O)c2cc(NC(=O)c3ccco3)ccc2N2CCCCC2)cc1 | 0.06 | 10.2 | 2.4 | -37.6
O=C(CSCc1cnn(-c2ccccc2)c1-n1cccc1)NCc1ccc2c(c1)OCO2 | -0.03 | -1.1 | 10.9* | -41.6
O=C(CCn1c(=O)c2sccc2n(CC(=O)OCc2ccccc2)c1=O)NCc1ccco1 | 1.98 | -3.1 | 3.3 | -23.7
COc1nc(-c2ccccc2)ccc1-c1noc(-c2ccccc2)n1 | -0.82 | 1.0 | 11.0* | -47.2
CCN(Cc1ccccc1)C(c1cccs1)c1nnnn1C1CCCCC1 (stereo not given) | -0.56 | -1.3 | 9.3* | -11.2
CCCC[C@@H]1C[C@H]1[C@@H](NC(=O)c1ccco1)c1ccc(Cl)cc1 | -1.37 | 14.5 | 7.3 | -33.5
O=[N+]([O-])c1ccc(O)c2ncccc12 | -2.54 | -9.1 | -1.1 | 99.4*
CCOC(=O)N=Nc1c(O)n(Cc2ccccc2)c2ccccc12 | . | . | 10.5* | .
COc1cccc(C(CC(=O)Nc2cccc3ccccc23)NC(=O)c2ccccc2)c1 (stereo not given) | -1.27 | -0.7 | 10.1* | -11.9
N#Cc1ccccc1Oc1ccccc1C=O | . | . | 2.1 | .
CCCCC(=O)Nc1ccc(C(=O)Nc2ccc(S(=O)(=O)N3CCCC3)cc2)cc1 | -0.01 | -5.3 | 8.6* | -81.8
CCn1ncc(/C=N/NC(=O)c2ccc3c(c2)OCO3)c1C | 0.39 | 119.6* | 0.9 | -10.6
Cc1ccc(C(CCN(Cc2ccccc2)C(=O)c2ccco2)c2ccco2)cc1 (stereo not given) | -0.08 | 1.3 | 10.6* | -29.1
Cc1oc(C)c2c(=O)ccc3c(c12)OC(N)=C(C#N)C3c1ccccc1 (stereo not given) | -1.45 | 3.6 | 0.7 | -7.2
CCCOc1ccc(-c2nn(-c3ccccc3)cc2/C=C2\SC(N)=NC2=O)cc1 | 0.81 | 6.0 | 8.8* | -38.7
COCCCN1C(=O)c2[nH]nc(-c3ccccc3O)c2C1c1ccc(Cl)cc1 (stereo not given) | 1.17 | -8.7 | 1.9 | -52.9
CCNC(=O)NC(=O)C(C)OC(=O)CCS(=O)(=O)c1ccc(C)cc1 (stereo not given) | . | . | 0.3 | .
COc1ccc(N2C(=O)C(CC(=O)Nc3ccccc3)N(Cc3ccccn3)C2=S)cc1 (stereo not given) | . | . | 0.2 | .
CCOc1ccc(N(CC)C(=O)c2nn(-c3ccc(OC)cc3)c(=O)c3c2c2ccccc2n3C)cc1 | . | . | 4.0 | .
SMILES | SDO1 yeast rescue | Yeast life ext | RAM inhibit | Yeast growth inh
CCOc1ccccc1/C=c1\sc2ncnn2c1=O | 0.49 | 49.1* | 1.3 | -43.1
Nc1nc(-c2ccccc2)c(-c2ccccc2)s1 | -0.81 | -16.2 | 2.0 | -23.5
CC(=O)c1cn(-c2ccc(Cl)cc2)c(=O)n(Cc2ccc(Br)cc2)c1=O | . | . | 5.0 | .
COc1ccc(N(CC(=O)O)S(=O)(=O)c2ccc(OC)c(OC)c2)cc1 | -0.33 | 29.3* | 1.9 | -22.8
CCOC(=O)N=Nc1c(O)n(CC)c2ccccc12 | 0.14 | -6.0 | 1.1 | -37.1
CCOc1ccc(OCC)c(NC(=O)CCCN2C(=S)NC(C)(C)CC2C)c1 (stereo not given) | 0.01 | -4.2 | -0.4 | 7.1
C=CCn1cnc2c(c1=O)c1nc3ccccc3nc1n2/N=C/c1cc(OC)c(OC)c(OC)c1 | -0.59 | -24.2 | -0.1 | 58.4*
C=CCNC(=O)CCC(=O)NNc1nc2ccccc2c2nc(-c3ccccc3)nn12 | . | . | 2.2 | .
COC(=O)c1ccc2c(c1O)C(=O)c1ccccc1C2=O | -2.02 | -11.2 | -0.4 | 66.6*
CCOC(=O)C1=C(CSc2nc(-c3ccccc3)ccc2C#N)OC(N)=C(C#N)C1c1ccccc1 (stereo not given) | 0.38 | -6.2 | 8.6* | -7.9
Cc1ccc(C2=Nc3ccc(Br)cc3C(c3ccncc3)=NN2)cc1 | . | . | 1.8 | .
COc1ccc(OC)c(-c2cc(C(=O)N3CCN(c4ncccn4)CC3)c3ccccc3n2)c1 | -0.23 | -18.3 | 0.8 | -52.2
COc1ccc(C2CC(c3c(-c4ccccc4)c4cc(Cl)ccc4[nH]c3=O)=NN2C(=O)CCC(=O)O)cc1 (stereo not given) | . | . | 9.1* | .
O=C(O)CCS(=O)(=O)c1ccccc1Cl | . | . | 0.4 | .
CCOC(=O)Cc1csc(NC(=S)NC(=O)c2ccccc2)n1 | -1.63 | -2.8 | 3.0 | -31.2
COc1ccc(Cn2cc(C(=O)c3ccccc3)c(=O)c3cc(OC)ccc32)cc1 | -1.34 | 8.4 | 4.3 | -27.5
NS(=O)(=O)c1ccc(CCNC(=O)c2ccc3c(c2)OCCO3)cc1 | . | . | 1.0 | .
Cc1ccc(S(=O)(=O)N2CCC(C(=O)NCCc3ccc(S(N)(=O)=O)cc3)CC2)cc1 | 0.2 | -13.9 | 8.9* | -30.6
CC(C)CC(NS(=O)(=O)c1ccccc1)C(=O)O (stereo not given) | 0.26 | -6.5 | 0.7 | -28.2
CCCc1cc(NC(=O)CCl)n(-c2ccccc2)n1 | . | . | -0.8 | .
CCOC(=O)c1cc(-c2ccc(Cl)cc2)nc2onc(C)c12 | -0.21 | -2.0 | 9.8* | -30.1
COc1ccc(CCN2C(=O)c3[nH]nc(-c4ccccc4O)c3C2c2ccccc2)cc1OC (stereo not given) | 2.28 | -0.5 | 11.1* | -30.3
Cc1ccc(NC(=O)c2cc(S(=O)(=O)NCCc3ccccc3)ccc2F)cc1Cl | -0.89 | 0.9 | 5.5 | -33.7
COCCNC(=S)Nc1ccc2[nH]c(=O)[nH]c2c1 | . | . | 2.0 | .
CC1CC/C(=C\c2ccc3c(c2)OCO3)C(=O)/C1=C/c1ccc2c(c1)OCO2 (stereo not given) | -0.4 | -7.0 | 10.0* | -16.7
SMILES | SDO1 yeast rescue | Yeast life ext | RAM inhibit | Yeast growth inh
COc1ccc(NC(=O)CC(c2ccc(F)cc2)c2ccc(OC(C)C)cc2)cc1 (stereo not given) | -1.42 | 6.4 | 9.3* | -44.5
CCn1c(CNC(=O)Cc2ccc(OC)cc2)nnc1SCC(=O)Nc1ccc(C(=O)O)cc1 | . | . | 8.8* | .
S=C1SCN(Cc2ccccn2)CN1Cc1ccco1 | -1.73 | 21.8 | -0.8 | 52.3*
Cc1ccc(S(=O)(=O)N(C(=O)c2ccncc2)c2ccc(OC(=O)c3ccncc3)c3ccccc23)c(C)c1 | -0.39 | 36.8* | 8.4 | -69.7
O=[N+]([O-])c1ccc(Oc2ccc(S(=O)(=O)Nc3ccccc3)cc2)cc1 | -1.96 | -1.0 | 9.8* | -27.6
CCOC(=O)Cc1csc(NC(=S)NC(=O)c2ccccc2Br)n1 | -1.49 | 7.4 | 8.6* | -11.0
Cc1ccc(OCCOC(=O)c2sc(=S)n(C)c2C)cc1 | . | . | 2.4 | .

Compound activity (PubChem BioAssay)
